Reference: ChEMBL document CHEMBL3853307, “Anti-inflammatory Effect of Methyl Gallate on Experimental Arthritis: Inhibition of Neutrophil Recruitment, Production of Inflammatory Mediators, and Activation of Macrophages” (J Nat Prod, 2016)
Calls of active or inactive are those of the source. No cut-off for these calls is given here.

Key:
[1] = tested on: J774.A1; assay: Antiinflammatory activity in mouse J774A.1 cells assessed as inhibition of zymosan and IFNgamma-induced IL6 production in cell-free supernatant at 0.1 to 10 uM preincubated for 1 hr followed by zymosan and IFNgamma addition measured after 24 hrs by sandwich ELISA; assay type: functional, cell-based
Outline: (§1)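 J774A.1 macrophages (1 × 10^5/well, RPMI/10% FBS) adhered 24 h, preincubated 1 h with compound (0.1−10 μM) or dexamethasone (1 μM), then stimulated with zymosan (10 μg per 10^5 cells) and/or IFN-γ (25 U/mL) for 24 h. Supernatant IL-6 by sandwich ELISA; nitrite by Griess reaction at 540 nm. Quadruplicate wells, two experiments.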

[2] = tested on: Mus musculus; assay: Antiinflammatory activity in C57BL/6 mouse assessed as inhibition of zymosan-induced bleeding in synovial tissue at 7 mg/kg, po administered 1 hr prior to zymosan challenge measured at 6 to 24 hrs by hematoxylin and eosin staining-based optical microscopy; assay type: functional, organism-based
Outline: (§2)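 Mice dosed orally or i.p. 1 h before i.a. zymosan (500 μg/cavity) or saline. Whole knees taken at 6 and 24 h from six mice, fixed in 10% formalin 48 h, decalcified in 10% EDTA/PBS 1−2 weeks, paraffin-embedded. 5 μm sections H&E-stained and examined by light microscopy. Parameter scores summed into an arthritis index; means ± SEM, two experiments.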

[3] = tested on: Mus musculus; assay: Antiinflammatory activity in C57BL/6 mouse assessed as inhibition of zymosan-induced knee joint edema formation at 7 mg/kg, po administered 1 hr prior to zymosan challenge measured at 24 hrs relative to control; assay type: functional; conditions: C57BL/6, Knee joint
Outline: (§3)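 Male C57BL/6 mice, fasted overnight, dosed orally (vehicle saline/water, 200 μL) or i.p. 1 h before zymosan (500 μg in 25 μL saline, i.a., left knee). Knee swelling measured as change in transverse diameter from basal by digital caliper (mm). Synovial washes (PBS/EDTA) counted on a particle counter; differentials from May-Grünwald-Giemsa cytospins, cells ×10^5/cavity. Sampled at 6 and/or 24 h; seven mice/group.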

[4] = tested on: Mus musculus; assay: Antiinflammatory activity in C57BL/6 mouse assessed as inhibition of zymosan-induced total leukocyte accumulation in articular cavity at 7 mg/kg, po administered 1 hr prior to zymosan challenge measured at 6 hrs; assay type: functional, organism-based; outline: as §3
[5] = tested on: Mus musculus; assay: Antiinflammatory activity in C57BL/6 mouse assessed as inhibition of zymosan-induced PGE2 production in cell-free supernatant of knee joint synovial washes at 7 mg/kg, po administered 1 hr prior to zymosan challenge measured at 6 to 24 hrs by immunosorbent assay; assay type: functional, organism-based
Outline: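 Male C57BL/6 mice (18−22 g), fasted overnight, dosed orally (in filtered water, 200 μL) or i.p. 1 h before i.a. zymosan (500 μg in 25 μL saline) into left knee; contralateral knee got vehicle. Synovial cavity washed twice with 150 μL PBS/10 mM EDTA at 6 and 24 h; washes spun 400g 10 min, 4 °C. Cytokines measured by sandwich ELISA, LTB4/PGE2 by EIA (pg/mL); six mice/group, two experiments.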

[6] = tested on: Mus musculus; assay: Antiinflammatory activity in C57BL/6 mouse assessed as inhibition of zymosan-induced total leukocyte accumulation in articular cavity at 7 mg/kg, po administered 1 hr prior to zymosan challenge measured at 24 hrs; assay type: functional, organism-based; outline: as §3
[7] = tested on: Mus musculus; assay: Antiinflammatory activity in C57BL/6 mouse assessed as inhibition of zymosan-induced mononuclear cells migration in articular cavity at 7 mg/kg, po administered 1 hr prior to zymosan challenge measured at 6 to 24 hrs; assay type: functional, organism-based; outline: as §3
[8] = tested on: Mus musculus; assay: Antiinflammatory activity in C57BL/6 mouse assessed as inhibition of zymosan-induced knee joint edema formation at 0.7 to 70 mg/kg, po administered 1 hr prior to zymosan challenge measured at 6 hrs; assay type: functional, organism-based; outline: as §3
[9] = tested on: Mus musculus; assay: Antiinflammatory activity in zymosan-induced C57BL/6 mouse pleurisy model assessed as reduction in protein extravasation in thoracic cavity at 10 to 50 mg/kg, po administered 1 hr prior to zymosan challenge measured after 4 hrs; assay type: functional, organism-based
Outline: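 Oral pretreatment 1 h before intrathoracic zymosan (100 μg/cavity in 100 μL saline). Cavities washed at 4 h with 1 mL PBS/10 mM EDTA. Total leukocytes counted on a particle counter, differentials from May-Grünwald-Giemsa cytospins (×10^6/cavity). Supernatant after 400g 10 min assayed for total protein by Bradford.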

[10] = tested on: Mus musculus; assay: Antiinflammatory activity in C57BL/6 mouse assessed as inhibition of zymosan-induced knee joint edema formation at 7 mg/kg, po administered 1 hr prior to zymosan challenge measured at 6 hrs relative to control; assay type: functional; conditions: C57BL/6, Knee joint; outline: as §3
[11] = tested on: Mus musculus; assay: Antiinflammatory activity in C57BL/6 mouse assessed as inhibition of zymosan-induced paw edema at 10 to 50 mg/kg, po administered 1 hr prior to zymosan challenge measured after 4 hrs by plethysmography; assay type: functional, organism-based
Outline: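 C57BL/6 mice dosed orally (1−50 mg/kg) before intraplantar zymosan (100 μg/paw in 50 μL saline); contralateral paw got saline. Volume measured by plethysmography at 4 h, edema taken as right minus left paw (μL).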

[12] = tested on: Mus musculus; assay: Antiinflammatory activity in C57BL/6 mouse assessed as inhibition of zymosan-induced infiltration of inflammatory cells into synovial tissue at 7 mg/kg, po administered 1 hr prior to zymosan challenge measured at 6 to 24 hrs by hematoxylin and eosin staining-based optical microscopy; assay type: functional, organism-based; outline: as §2
[13] = tested on: Neutrophil; assay: Antiinflammatory activity in C57BL/6 mouse neutrophils assessed as inhibition of CXCL1/KC-induced neutrophil chemotaxis at 0.1 to 1 uM preincubated for 1 hr followed by CXCL1/KC-induction measured after 1 hr by Wright-Giemsa staining-based light microscopic method; assay type: functional, cell-based
Outline: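 Bone marrow neutrophils from C57BL/6 femurs, purified on a 65%/72% Percoll gradient (~85−90% purity). 10^5 cells preincubated 1 h with compound or medium, then placed in a 48-well Boyden chamber over CXCL-1/KC (250 nM) across a 5 μm polycarbonate filter, 60 min at 37 °C, 5% CO2. Filter Wright-Giemsa stained; migrated cells counted in 15 fields; quadruplicate wells.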

[14] = tested on: Mus musculus; assay: Antiinflammatory activity in C57BL/6 mouse assessed as inhibition of zymosan-induced neutrophils recruitment in synovial cavity at 0.7 to 70 mg/kg, po administered 1 hr prior to zymosan challenge measured after 6 to 24 hrs by Grunwald-Giemsa-stained cytospin smear; assay type: functional, organism-based; outline: as §3
[15] = tested on: Mus musculus; assay: Antiinflammatory activity in C57BL/6 mouse assessed as inhibition of zymosan-induced total leukocyte recruitment in synovial cavity at 0.7 to 70 mg/kg, po administered 1 hr prior to zymosan challenge measured after 6 to 24 hrs by particle counting method; assay type: functional, organism-based; outline: as §3
[16] = tested on: J774.A1; assay: Antiinflammatory activity in mouse J774A.1 cells assessed as inhibition of zymosan and IFNgamma-induced nitric oxide production at 10 uM preincubated for 1 hr followed by zymosan and IFNgamma addition measured after 24 hrs by colorimetric Griess test; assay type: functional, cell-based; outline: as §1
[17] = Cytotoxicity against mouse J774A.1 cells assessed as cell viability at 0.01 to 100 uM after 20 hrs by Alamar Blue assay relative to control; assay type: toxicity, J774.A1; conditions: read-out: Activity
Outline: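 J774A.1 cells at 2.5 × 10^5 cells/well, 24 h pre-incubation at 37 °C, 5% CO2; fresh medium with or without Tween 20 (3%) or compound (0.01−100 μM), quadruplicate; 20 h incubation, then Alamar Blue added for 4 h; fluorescence read at ex 555/em 585 nm.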

Q: For `COC(=O)c1cc(O)c(O)c(O)c1` [GALLIC ACID METHYL ESTER], which inhibition [1] is on record?
A: Active

Q: And the inhibition [2]?
A: Active

Q: And the inhibition in vivo at 7 mg/kg [3]?
A: 49%

Q: What about the inhibition [4] of the same molecule?
A: Active

Q: And the inhibition [5]?
A: Active

Q: And the inhibition [6]?
A: Active

Q: What about the inhibition [7] of the same molecule?
A: Active

Q: What about the inhibition [8] of the same molecule?
A: Active

Q: And the Activity [9]?
A: Active

Q: And the inhibition in vivo at 7 mg/kg [10]?
A: 24%

Q: And the inhibition [11]?
A: Active

Q: What about the inhibition [12] of the same molecule?
A: Active

Q: And the inhibition [13]?
A: Active

Q: And the inhibition [14]?
A: Active

Q: What about the inhibition [15] of the same molecule?
A: Active

Q: And the inhibition [16]?
A: Active

Q: What about the viability at 20 h, up to 100 µM [17] of the same molecule?
A: ≥ 95%
